Screens: PubChem BioAssay, several laboratories
A selection: hits, their analogues and other compounds. The true share with any hit is near 3%.
MC4R antag cAMP: human MC4R antagonism in cAMP assay. inhibition, % at 6.5 µM. hit rate 0.48% among 360,000. MC4R-expressing cells, MTII-stimulated cAMP, LANCE TR-FRET. P32245;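 active = inhibition above its plate's cutoff, the mean of tested wells on that plate plus 3 SD, cut at about 29% in these data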;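 also: 0% = Melanotan II alone and 100% = Melanotan II plus saturating MCL0020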
Target sequence (P32245 whole entry, looked up): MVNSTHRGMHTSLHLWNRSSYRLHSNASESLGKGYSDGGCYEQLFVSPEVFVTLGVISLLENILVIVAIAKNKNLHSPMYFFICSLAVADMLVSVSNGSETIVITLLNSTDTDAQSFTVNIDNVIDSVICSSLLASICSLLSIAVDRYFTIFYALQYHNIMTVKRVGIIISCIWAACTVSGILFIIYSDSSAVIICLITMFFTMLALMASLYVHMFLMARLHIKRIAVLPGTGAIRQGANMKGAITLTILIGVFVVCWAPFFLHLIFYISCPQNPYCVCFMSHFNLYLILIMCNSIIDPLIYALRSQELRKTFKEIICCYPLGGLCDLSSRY
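Assay system: U2OS-MC4R stable cell line; Also added: Melanotan II; Technique: Eu-cAMP/anti-cAMP TR-FRET, emission 671 nm; Times: 30-min compound, 1-h challenge, 1-h detection, room temperature.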
PfG6PD inh: PfG6PD (Plasmodium falciparum) enzyme inhibition. PfGluPho enzyme, NADPH resazurin-diaphorase fluorescence. inhibition, % at 20 µM. hit rate 0.78% among 350,000. AID 504690;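 active = inhibition reaching at least a set limit at 20 µM in the primary screen, cut at about 59% in these data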;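 also: 0% = DMSO wells with substrate and 100% = DMSO wells lacking glucose-6-phosphate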
ABHD5-PLIN5 inh: ABHD5-PLIN5 protein interaction inhibition; Q00G26+Q8WTS1; Split G. princeps luciferase complementation, luminescence, 4 h; inhibition, % at 4 µM; hit rate 0.78% among 360,000;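 active = inhibition above the mean inhibition across every tested compound plus 3 SD, cut at about 22% in these data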;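 also: 0% = DMSO only wells and the 100% control is not disclosed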
MC4R ag barr: activates human MC4R beta-arrestin recruitment | P32245 | U2OS MC4R beta-arrestin complementation, luminescence; percent of melanotan II response, DMSO zero | activation, % at 8.9 µM | hit rate 0.98% among 360,000;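 active = activation above a per-plate cutoff, the mean activation of sample wells on that plate plus 3 SD, cut at about 8% in these data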
B2AR ag: human beta-2 adrenergic receptor agonism by FAP; P07550; Am2.2-beta2AR cells, FAP receptor internalization, flow cytometry; response, % (concentration not given with the values); hit rate 0.43% among 340,000; AID 504454;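 active = response above a set limit, near 3 SD of response in nonfluorescent compounds, cut at about 42% in these data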
Target sequence (P07550 whole entry, looked up): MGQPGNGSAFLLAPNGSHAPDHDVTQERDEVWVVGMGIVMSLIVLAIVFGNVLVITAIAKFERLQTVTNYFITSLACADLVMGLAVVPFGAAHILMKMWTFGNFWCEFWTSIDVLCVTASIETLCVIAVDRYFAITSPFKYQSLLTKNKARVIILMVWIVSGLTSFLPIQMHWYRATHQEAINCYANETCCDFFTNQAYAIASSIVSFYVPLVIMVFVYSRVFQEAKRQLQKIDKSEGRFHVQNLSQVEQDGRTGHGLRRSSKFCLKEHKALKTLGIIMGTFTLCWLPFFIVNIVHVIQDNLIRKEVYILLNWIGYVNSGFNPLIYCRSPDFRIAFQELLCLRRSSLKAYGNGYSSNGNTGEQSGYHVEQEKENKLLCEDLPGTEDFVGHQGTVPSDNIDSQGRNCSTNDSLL
PfG6PD confirm: confirmation of Plasmodium falciparum G6PD inhibitors. inhibition, % at 20 µM. shares compounds with PfG6PD inh. recombinant PfGluPho, NADPH-diaphorase-resazurin fluorescence. hit rate 34% among 2,400;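 active = inhibition of at least 50% at 20 µM in any single replicate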;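 also: 0% = DMSO with substrate and 100% = DMSO lacking glucose-6-phosphate substrate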
Diaphorase 10uM: counter-screen for P. falciparum G6PD inhibitors: diaphorase inhibitors, oxidizers; inhibition, % at 20 µM; shares compounds with PfG6PD inh; hit rate 39% among 820; AID 504862; diaphorase-coupled resazurin reduction, fluorescence, NADPH 10 uM;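 active = average inhibition reaching 50% or more with the compound at 20 µM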;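 also: resorufin red fluorescence formed as diaphorase reduces resazurin using NADPH; 0% = DMSO with enzyme and 100% = DMSO without enzyme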
Diaphorase 30uM: counter-screen for P. falciparum G6PD inhibitors: diaphorase inhibitors, oxidizers. Diaphorase/resazurin coupled assay, resorufin fluorescence, 30 uM NADPH. inhibition, % at 20 µM. hit rate 29% among 820. shares compounds with PfG6PD inh;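 active = inhibition averaging 50% or more, tested at 20 µM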;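 also: 0% = DMSO with enzyme and 100% = DMSO wells lacking diaphorase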
An asterisk follows results filed as active; nt = not tested or not shown.

SMILES | MC4R antag cAMP | PfG6PD inh | ABHD5-PLIN5 inh | MC4R ag barr | B2AR ag | PfG6PD confirm | others
O=C(Nc1nnc(S(=O)(=O)N2CCOCC2)s1)c1ccccc1 | 11 | 63* | 2 | -1 | 4 | 31
CC1(C)Cc2c(sc(NC(=O)c3ccccc3)c2C(=O)O)CO1 | -4 | 88* | -1 | -1 | -4 | 41
COCCn1c2nc(=O)n(-c3ccccc3)c(=O)c-2nc2ccccc21 | -11 | 59* | -10 | -4 | nt | 38
Cc1ccc(C(C)C)c(OCC(=O)Nc2sc3c(c2C#N)CC(C)(C)NC3(C)C)c1 | 1 | 7 | 3 | 4 | 19 | nt
O=C(Cc1cccc([N+](=O)[O-])c1)Nc1cccc(C(=O)N2CCCC2)c1 | 3 | -5 | 3 | 0 | 8 | nt
Cc1ccccc1-n1sc2cc(F)ccc2c1=O | 7 | 114* | 91* | 0 | 7 | 114* | Diaphorase 10uM=-12;Diaphorase 30uM=-25
CC1=C(C)C(=O)C(CCCCC#CCCCC#CCO)=C(C)C1=O | 0 | 89* | -3 | 3 | 3 | 31
CCC1CCc2c(sc(NC(=O)c3cnccn3)c2C(N)=O)C1 (centres undefined) | 8 | 69* | -2 | -1 | -1 | 33
O=C(NCCc1ccc(F)cc1)C1CCN(C(=O)Nc2ccccc2)CC1 | -5 | -5 | 0 | 0 | 1 | nt
COc1cccc(C(=O)/C=C2\Sc3ccccc3N2C)c1 | -1 | 82* | 3 | 5 | 16 | 41
COc1ccc(OC2C(=O)N(c3ccc(C)c(C)c3)C2c2ccc(OC)c(OC)c2)cc1 (centres undefined) | 0 | 97* | -2 | -1 | 4 | 28
CC(=O)Nc1ccc(S(=O)(=O)NNc2ccc([N+](=O)[O-])cc2)cc1 | 2 | 75* | -5 | 0 | 2 | 33
O=C1CCCc2ccccc2N1Cc1c(Cl)cccc1Cl | 8 | -31 | -3 | 2 | -6 | nt
O=C(NCc1ccco1)c1cc(S(=O)(=O)N2CCCc3ccccc32)ccc1Cl | -3 | 15 | 0 | -1 | -2 | nt
CSc1nnc(NC(=O)c2ccc3c(c2)OCO3)s1 | -6 | 96* | 0 | -3 | 2 | 74* | Diaphorase 10uM=49;Diaphorase 30uM=48
CC(=O)N(c1ccccc1C)C1CCCC1 | 1 | -1 | -6 | -2 | -6 | nt
CCOC(=O)c1sc2nc(-c3ccco3)c3c(c2c1N)CC(C)(C)OC3 | 0 | 64* | 30* | -3 | -9 | 10
COc1ccc(NC(=O)Nc2cccc([N+](=O)[O-])c2)cc1Cl | 5 | 61* | 4 | -2 | 9 | 10
Cc1cc(C)c(Nc2n[nH]c(=S)s2)cc1C | 2 | 67* | -31 | -3 | nt | 28
COc1ccc(CNC(=O)Cc2cn(C)c3ccccc23)c(OC)c1 | 15 | 79* | 3 | -1 | -5 | 55* | Diaphorase 10uM=49;Diaphorase 30uM=52*
CN(Cc1ccccc1)C(=O)c1ccc(NC(=O)Cc2ccc(NC(=O)C3CCCN(C(=O)C4CCCC4)C3)cc2)cc1 (centres undefined) | -3 | -20 | 6 | 0 | -3 | nt
COCCSc1nnc(NC(=O)c2ccc3c(c2)OCO3)s1 | 3 | 71* | -3 | -3 | -2 | 34
CC(=O)NCC1(c2ccccc2)CCN(CCCC(=O)c2ccc(F)cc2)CC1 | -5 | -3 | -2 | 0 | nt | nt
O=C(/C=C/c1ccccc1)Nc1cccc(S(=O)(=O)Nc2ccccc2F)c1 | 7 | 71* | -4 | -1 | 3 | 46
CCc1ccc(C(=O)/C=C/c2cnn(C)c2C)s1 | 6 | 59* | 2 | -2 | -1 | 39
SMILES | MC4R antag cAMP | PfG6PD inh | ABHD5-PLIN5 inh | MC4R ag barr | B2AR ag | PfG6PD confirm | others
Cc1cccc(C(=O)NN(C)c2nc(-c3ccccc3)nnc2C(F)(F)F)c1 | -2 | -19 | 7 | -2 | -8 | nt
CCOC(=O)C1CCN(C(=O)Nc2ccc3nc(-c4ccco4)c(-c4ccco4)nc3c2)CC1 | -3 | 71* | 31* | -3 | 20 | 3
Cc1onc(-c2ccccc2)c1C(=O)N(Cc1ccco1)Cc1cccs1 | 0 | 83* | -4 | -3 | 4 | 39
O=C(O)c1ccc(-n2c(-c3cc(-c4ccco4)[nH]n3)n[nH]c2=S)cc1 | 6 | 59* | 9 | -1 | -1 | 56* | Diaphorase 10uM=-3;Diaphorase 30uM=-1
Cc1nnc(SCC(=O)Nc2cc(C(N)=O)cc(C(N)=O)c2)n1-c1ccccc1 | -1 | -9 | -5 | 1 | 4 | nt
C=CCNC(=O)/C(C#N)=C/c1c(N2CCCCCC2)nc2ccccn2c1=O | 25 | -2 | -9 | 2 | 3 | nt
COC(=O)CCC(=O)OC1(C)C(=O)C2=CN(c3ccccc3)C(c3ccc(OC)cc3)=CC2=C(Br)C1=O (centres undefined) | 2 | 73* | 3 | 0 | -4 | 74* | Diaphorase 10uM=50*;Diaphorase 30uM=39
CCCCC(=O)Nc1sc(C(=O)N(CC)CC)c(C)c1C(=O)OC | 4 | 70* | -4 | 3 | -9 | 30
COc1ccc(S(=O)(=O)N(CCc2ccccc2)CC(=O)N/N=C/c2ccc3c(c2)OCO3)cc1 | 1 | -1 | -4 | 2 | -12 | nt
CC(C)n1nnnc1SCC(=O)N(C)C1CCS(=O)(=O)C1 (centres undefined) | 13 | -24 | -8 | 0 | 15 | nt
CCSc1nnc(NC(=O)c2ccc3ccccc3n2)s1 | 5 | 71* | -4 | -1 | -2 | 43
CC(C)(C)c1csc(NC(=O)Cn2cnc3ccccc3c2=O)n1 | -3 | 68* | -12 | -2 | 2 | -4
Cc1cc(Cl)ccc1NC(=S)N1CCN(C(=O)c2ccco2)CC1 | 18 | 13 | -3 | -2 | -5 | nt
C[C@@H]1CN([C@H](C)CO)S(=O)(=O)c2ccc(C#CC3CCCC3)cc2O[C@H]1CN(C)C(=O)Cc1ccccc1 | 21 | 39 | -2 | 0 | nt | nt
O=c1c(Cl)c(N2CCN(c3ccccc3)CC2)cnn1C12CC3CC(CC(C3)C1)C2 | 5 | 0 | -4 | -1 | 4 | nt
COc1ccc(S(=O)(=O)N2CCN(C(=O)c3cc4c(s3)CCC4)CC2)cc1 | -1 | 18 | 5 | -2 | -3 | nt
COc1cc(C(=S)N2CCOCC2)cc(OC)c1OC(=O)c1ccc(C)cc1 | -1 | -11 | 4 | 0 | 6 | nt
COc1ccc(NC(=O)N(C)C[C@H]2Oc3c(NC(=O)C4CC4)cccc3C(=O)N([C@H](C)CO)C[C@@H]2C)cc1 | 2 | 0 | 8 | 0 | 0 | nt
COc1cc(C(=O)Nc2nc(C)c(Cc3ccc4c(c3)OCO4)s2)cc(OC)c1OC | -3 | 62* | -6 | -3 | 19 | 34
CC(=O)Nc1cc(-c2cccc(C(=O)N(C)C)c2)cn2c(-c3cccc(C(F)(F)F)c3)cnc12 | 12 | nt | 8 | 7 | nt | nt
COc1ccc(S(=O)(=O)NCC(=O)N(CC(=O)NCc2ccco2)Cc2ccc(F)cc2)cc1 | 19 | 5 | -5 | 0 | -5 | nt
Cn1cc(SCC(=O)N2CCCc3ccccc32)c2ccccc21 | 0 | 60* | -5 | 0 | 4 | 23
